Measured values: paper PMC7035113 (Nature, 2020)
Square brackets hold non-standard residues; d marks the D form. Ends that are not written are not given here. Peptide text beside a SMILES is read from it. pT = C[C@@H](OP(=O)(O)O)[C@H](N)C(=O)O

Target: T1, SA2-SCC1 (Homo sapiens, UniProt O60216+Q8N3U4)
T1 sequence (Q8N3U4 80-1060): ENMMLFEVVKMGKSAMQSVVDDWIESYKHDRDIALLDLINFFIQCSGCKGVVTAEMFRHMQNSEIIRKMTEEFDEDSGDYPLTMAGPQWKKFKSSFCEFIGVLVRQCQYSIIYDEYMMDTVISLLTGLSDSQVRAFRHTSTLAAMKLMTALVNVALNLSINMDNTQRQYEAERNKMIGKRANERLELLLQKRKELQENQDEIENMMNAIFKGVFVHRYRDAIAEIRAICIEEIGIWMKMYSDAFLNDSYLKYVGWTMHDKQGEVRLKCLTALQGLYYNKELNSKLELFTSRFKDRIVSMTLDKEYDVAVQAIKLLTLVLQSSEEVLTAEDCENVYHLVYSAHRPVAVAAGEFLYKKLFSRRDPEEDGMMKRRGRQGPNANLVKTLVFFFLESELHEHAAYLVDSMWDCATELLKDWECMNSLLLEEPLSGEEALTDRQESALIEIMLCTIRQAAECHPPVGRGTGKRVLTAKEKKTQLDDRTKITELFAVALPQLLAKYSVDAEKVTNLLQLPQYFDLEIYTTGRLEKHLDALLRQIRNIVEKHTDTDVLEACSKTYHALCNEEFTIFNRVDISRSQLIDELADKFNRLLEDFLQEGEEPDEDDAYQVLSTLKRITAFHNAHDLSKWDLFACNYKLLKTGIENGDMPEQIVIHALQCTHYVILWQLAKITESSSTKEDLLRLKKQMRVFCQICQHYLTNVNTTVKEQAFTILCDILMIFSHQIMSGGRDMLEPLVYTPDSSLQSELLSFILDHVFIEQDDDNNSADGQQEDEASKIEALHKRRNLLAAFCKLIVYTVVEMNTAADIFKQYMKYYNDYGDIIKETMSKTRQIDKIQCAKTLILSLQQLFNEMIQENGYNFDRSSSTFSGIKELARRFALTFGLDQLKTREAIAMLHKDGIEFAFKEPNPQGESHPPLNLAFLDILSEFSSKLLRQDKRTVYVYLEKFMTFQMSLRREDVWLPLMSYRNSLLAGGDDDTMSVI
T1 sequence (O60216 281-420): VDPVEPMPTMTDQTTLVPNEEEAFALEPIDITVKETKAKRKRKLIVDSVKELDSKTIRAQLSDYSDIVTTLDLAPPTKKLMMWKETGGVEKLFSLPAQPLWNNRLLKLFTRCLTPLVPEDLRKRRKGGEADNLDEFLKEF
Test: Isothermal titration calorimetry
Conditions: ITC, 25°C, one site binding model
Method in brief: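 Recombinant SA2-SCC1 from E. coli BL21(DE3), purified by Co2+ IMAC, MonoQ and Superdex 200. Protein and peptides were dialysed overnight at 4°C against 20 mM Tris pH 7.7, 150 mM NaCl, 0.5 mM TCEP. 50 μM SA2-SCC1 was placed in the cell and titrated with 500 μM peptide in 16 injections. Data were fitted to a one-site model; titrations were repeated three times.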

N (binding stoichiometry)	TΔS [kcal/mol]	ΔG [kcal/mol]	ΔH [kcal/mol]	Compound
0.89	-12.30	-7.69	-20.00	CC(C)C[C@H](NC(=O)[C@H](CC(N)=O)NC(=O)[C@H](Cc1ccccc1)NC(=O)[C@H](CC(N)=O)NC(=O)[C@H](Cc1ccc(O)cc1)NC(=O)[C@H](C)NC(=O)[C@H](CC(=O)O)NC(=O)[C@H](CC(N)=O)NC(=O)[C@@H](N)CO)C(=O)N[C@@H](CCC(=O)O)C(=O)N[C@@H](CCC(=O)O)C(=O)NCC(=O)N[C@H](C(=O)N[C@@H](Cc1c[nH]cn1)C(=O)N[C@@H](CC(C)C)C(=O)N[C@H](C(=O)N1CCC[C@H]1C(=O)N[C@@H](Cc1ccccc1)C(=O)N[C@@H](CCCNC(=N)N)C(=O)O)[C@@H](C)OP(=O)(O)O)C(C)C [Shugoshin 331-349 (pT346), reference compound] (H-SNDAYNFNLEEGVHL[pT]PFR-OH; N-terminus and C-terminus assumed)
0.62	-0.54	-6.11	-6.66	DVKLEFFGFEDHETGGDEGGSGSSNYKIKYFGFDDLSESED [Wapl 423-463]
1.00	-1.20	-5.60	-6.81	NYKIKYFGFDDLSESE [Wapl 447-462]
0.83	-4.02	-6.64	-10.67	SNDAYNFNLEE [Shugoshin 331-341]
